Article PMC5288965 (Journal of Advanced Pharmaceutical Technology & Research, 2017)
≈ marks a conversion by molar mass, not a printed value. Entries after “also recorded” stand apart in the source; their conditions may differ. Where two headings read alike, the source gives them in different places. One block for each molecule: values may come before it.

Key:
[1] = molecular target: T1, porcine pancreatic α-amylase (Sus scrofa, UniProt P00690); test: Inhibition of pancreatic alpha-amylase activity; format: biochemical
T1 sequence (P00690 16-511): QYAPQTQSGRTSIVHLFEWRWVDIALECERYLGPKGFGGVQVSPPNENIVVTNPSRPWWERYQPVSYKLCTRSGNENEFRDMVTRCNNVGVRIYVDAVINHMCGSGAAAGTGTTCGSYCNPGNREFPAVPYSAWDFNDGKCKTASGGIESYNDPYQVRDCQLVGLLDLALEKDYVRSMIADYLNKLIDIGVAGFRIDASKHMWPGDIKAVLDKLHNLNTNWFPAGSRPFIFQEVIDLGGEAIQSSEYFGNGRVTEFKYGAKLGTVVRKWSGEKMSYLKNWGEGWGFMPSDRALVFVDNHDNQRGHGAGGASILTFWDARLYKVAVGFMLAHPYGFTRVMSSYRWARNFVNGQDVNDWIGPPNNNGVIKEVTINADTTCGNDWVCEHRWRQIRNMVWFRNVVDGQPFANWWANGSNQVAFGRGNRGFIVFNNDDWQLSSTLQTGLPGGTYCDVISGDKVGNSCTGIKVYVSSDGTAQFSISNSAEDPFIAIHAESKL

[2] = molecular target: rat intestinal α-glucosidase; test: Inhibition of rat alpha-glucosidase activity; format: biochemical; conditions: for IC50 Rat α-glucosidase: 1 mM PNPG substrate, triplicate; for % inhibition of rat α-glucosidase: at 1.25 mg/ml
yeast α-glucosidase = yeast α-glucosidase (Saccharomyces cerevisiae, UniProt P53341); test: Inhibition of yeast alpha-glucosidase activity; format: biochemical
Sequence of yeast α-glucosidase (P53341 whole entry): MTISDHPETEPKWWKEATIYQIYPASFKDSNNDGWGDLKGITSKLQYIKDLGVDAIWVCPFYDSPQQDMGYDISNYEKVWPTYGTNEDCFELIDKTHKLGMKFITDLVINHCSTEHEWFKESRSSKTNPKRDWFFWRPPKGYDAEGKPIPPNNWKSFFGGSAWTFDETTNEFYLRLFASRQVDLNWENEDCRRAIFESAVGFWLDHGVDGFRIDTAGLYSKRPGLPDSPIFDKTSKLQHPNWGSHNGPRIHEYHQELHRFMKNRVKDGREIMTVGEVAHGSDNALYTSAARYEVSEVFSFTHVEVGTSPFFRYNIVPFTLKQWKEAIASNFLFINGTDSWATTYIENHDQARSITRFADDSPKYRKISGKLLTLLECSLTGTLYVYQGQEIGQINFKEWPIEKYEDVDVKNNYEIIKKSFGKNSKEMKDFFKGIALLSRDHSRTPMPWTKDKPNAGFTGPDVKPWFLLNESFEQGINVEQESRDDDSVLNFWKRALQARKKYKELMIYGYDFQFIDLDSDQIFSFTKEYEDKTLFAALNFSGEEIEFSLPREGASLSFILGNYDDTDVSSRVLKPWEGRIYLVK

[3] = tested on: Hep-G2 liver hepatoblastoma cells; test: MTT assay, Hep-G2; format: cell-based; conditions: Homo sapiens, HepG2, 48 h, read-out: IC50 Hep-G2
In short: (§1)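 Cells grown in RPMI 1640 with 5% fetal calf serum at 37°C, 5% CO2. Seeded 5,000 cells per well, 24 h, then test compound in DMSO added (vehicle DMSO, or water for the reference drug), 48 h at 37°C. MTT solution (5 mg/ml) added for 4 h, medium removed, formazan dissolved in DMSO plus 0.1 mol/l glycine, A540 read. Run in quadruplicate.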

[4] = tested on: Chago K-1 bronchogenic carcinoma cells; test: MTT assay, Chago K-1; format: cell-based; conditions: Homo sapiens, ChaGo-K-1, 48 h, read-out: IC50 Chago-K1
In short: as §1

α-glucosidase = conditions: cited from earlier work
[5] = tested on: Kato-III gastric carcinoma cells; test: MTT assay, Kato-III; format: cell-based; conditions: Homo sapiens, 48 h, read-out: IC50 Kato-III
In short: as §1

[6] = tested on: CCD-986SK skin fibroblast cells; test: MTT assay, normal skin fibroblast; format: cell-based, human
In short: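 Culture medium was Dulbecco's modified Eagle's medium, 37°C, 5% CO2. Cells were seeded at 5,000 per well for 24 h and exposed to test compound in DMSO for 48 h at 37°C. MTT (5 mg/ml solution) was added for 4 h, medium was removed, formazan was dissolved in DMSO with 0.1 mol/l glycine, and A540 was read. Run in quadruplicate.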

[7] = tested on: all tested cancer cell lines (BT474, Chago K-1, Hep-G2, Kato-III, SW 620); test: MTT assay, all tested cancer cell lines together; format: cell-based, human
In short: as §1

α-amylase = conditions: cited from earlier work
[8] = tested on: SW 620 colon adenocarcinoma cells; test: MTT assay, SW 620; format: cell-based; conditions: Homo sapiens, SW-620, 48 h, read-out: IC50 SW620
In short: as §1

[9] = tested on: WI-38 VA-13 subline 2RA lung fibroblast cells; test: MTT assay, normal lung fibroblast; format: cell-based, human
In short: as §1

[10] = tested on: BT474 ductal carcinoma cells; test: MTT assay, BT474; format: cell-based; conditions: Homo sapiens, BT-474, 48 h, read-out: IC50 BT474
In short: as §1

[11] = read-out: % inhibition of pancreatic α-amylase

- inhibition at 156 µg/mL [1, 11]: 73.9%
- IC50 Rat α-glucosidase [2]: 449.3 µg/mL (≈ 696 µM)
- % inhibition of rat α-glucosidase [2]: 58.7%
- % inhibition of yeast α-glucosidase (yeast α-glucosidase; at 40 mg/ml): 73.9%
SMILES: C[C@H]1O[C@H](O[C@H]2[C@H](O)[C@@H](O)[C@@H](O[C@H]3[C@H](O)[C@@H](O)C(O)O[C@@H]3CO)O[C@@H]2CO)[C@H](O)[C@@H](O)[C@@H]1N[C@H]1C=C(CO)[C@@H](O)[C@H](O)[C@H]1O (some centres unmarked) [Acarbose]

SMILES: O=c1c2cc(O)c(O)cc2oc2cc(O)c([C@@H]3O[C@H](CO)[C@@H](O)[C@H](O)[C@H]3O)c(O)c12 [Mangiferin, 1,3,6,7-Tetrahydroxyxanthone C2-ß-D-glucoside]
- IC50 [3]: > 200 µg/mL
- IC50 [4]: > 200 µg/mL
- IC50 α-glucosidase (α-glucosidase): 41.88 µg/mL (≈ 99.2 µM)
- IC50 [1]: 2480 µM
- inhibition at 5000 µg/mL [1, 11]: 95.6%
- IC50 [5]: > 200 µg/mL
- IC50 ([6]; Homo sapiens, CCD-986Sk, 48 h, read-out: IC50 CCD): > 200 µg/mL
- effect on % survival of skin fibroblast normal cell line ([6]; MTT, listed as mangiferin): tended to increase the survival; also recorded: increased % survival of skin fibroblast
- effect on % survival of tested cancer cells [7]: did not significantly affect % survival
- effect on % survival of tested cancer cells ([7]; listed as mangiferin): did not show significantly toxicity
- IC50 α-amylase (α-amylase): 74.35 µg/mL (≈ 176 µM)
- IC50 Rat α-glucosidase [2]: 433.3 µg/mL (≈ 1030 µM)
- IC50 Rat α-glucosidase ([2]; listed as mangiferin): 430 µg/mL (≈ 1020 µM)
- % inhibition of rat α-glucosidase [2]: 92.6%
- inhibition at 2500 µg/mL (yeast α-glucosidase; read-out: % inhibition of yeast α-glucosidase): 93.3%
- IC50 [8]: > 200 µg/mL
- IC50 ([9]; Homo sapiens, WI-38 VA13, 48 h, read-out: IC50 Wi-38): > 200 µg/mL
- effect on survival of lung fibroblast normal cell line ([9]; at high dose, MTT): tended to increase the survival
- IC50 [10]: > 200 µg/mL
